Laboratory results published in ChEMBL document CHEMBL4765386, “Discovery of tertiary amide derivatives incorporating benzothiazole moiety as anti-gastric cancer agents in vitro via inhibiting tubulin polymerization and activating the Hippo signaling pathway” (Eur J Med Chem, 2020).
The source made the active and inactive calls. The rule behind the calls is not given here.

Experiments:
[1] = tested on: MGC-803; assay: Induction of apoptosis in human MGC-803 cells assessed as downregulation of Mcl-1 at 20 to 60 nM incubated for 48 hrs by Western blot analysis; format: functional, cell-based; settings: dose 20-60 nM
Procedure, shortened: (§1)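 Western blot on MGC-803 and SGC-7901 cells given 20, 40 and 60 nM compound or DMSO for 48 h. Denatured lysates were run on SDS-PAGE and transferred to PVDF, then probed with primary and secondary antibodies to detect apoptosis-related proteins.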

[2] = tested on: MGC-803; assay: Induction of apoptosis in human MGC-803 cells assessed as late apoptotic cells at 60 nM incubated for 48 hrs by annexin V-FITC and PI staining based flow cytometry analysis (reference value: 4.1 %); format: functional
[3] = tested on: MGC-803; assay: Displacement of EBI from beta-tubulin in human MGC-803 cells assessed as reduction in tubulin adduct formation incubated for 2 hrs followed by EBI addition and measured after 2 hrs by Western blot analysis; format: cell-based; settings: dose 0.25-2.5 µM, time 4.0 hrs
Procedure, shortened: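 EBI competition assay. […] EBI was then added at […] as printed for another 2 h. Harvested cells were immunoblotted with anti-β-tubulin antibody to detect β-tubulin and the alkylated β-tubulin adduct.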

[4] = tested on: MGC-803; assay: Activation of Hippo signaling pathway in human […] cells assessed as decrease in c-MYC expression incubated for 48 hrs by Western blot analysis; format: cell-based; settings: filed as activator, dose 20-60 nM
Procedure, shortened: (§2)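 Western blot on gastric cancer cells exposed to compound or DMSO at 20, 40 and 60 nM for 48 h. Cells were lysed, then the denatured lysates were separated by SDS-PAGE and transferred to PVDF. Membranes were blocked and probed with primary and then secondary antibodies. Hippo pathway proteins were detected.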

[5] = tested on: SGC-7901; assay: Induction of apoptosis in human SGC-7901 cells assessed as downregulation of XIAP at 20 to 60 nM incubated for 48 hrs by Western blot analysis; format: functional, cell-based; settings: dose 20-60 nM; procedure, shortened: as §1
[6] = tested on: SGC-7901; assay: Induction of apoptosis in human SGC-7901 cells assessed as upregulation of FADD at 20 to 60 nM incubated for 48 hrs by Western blot analysis; format: functional, cell-based; settings: dose 20-60 nM
Procedure, shortened: (§3)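 Cells grown in RPMI-1640 with 10% FBS, penicillin/streptomycin at 37 °C, 5% CO2. Exposure to 20, 40 or 60 nM for 48 h alongside DMSO control. Lysates denatured, resolved by SDS-PAGE, transferred to PVDF, blocked, then probed with primary and secondary antibodies.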

[7] = Antiproliferative activity against human SGC-7901 cells assessed as reduction in cell viability at 60 nmol/L incubated for 48 hrs by MTT assay relative to control; format: functional; settings: SGC-7901, 48 h
Procedure, shortened: (§4)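 MTT viability in gastric cell lines grown in RPMI-1640 with 10% FBS at 37 °C, 5% CO2. Compound at 20, 40 and 60 nM for 48 h, starting 24 h after seeding 5,000 cells per well. MTT for 4 h, formazan dissolved in DMSO, absorbance at 490 nm. Inhibition expressed relative to control.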

[8] = tested on: GES1; assay: Cytotoxicity against human GES1 cells assessed as reduction in cell viability at 60 nmol/L incubated for 48 hrs by MTT assay; format: functional; settings: GES1, read-out: INH; procedure, shortened: as §4
[9] = tested on: SGC-7901; assay: Activation of Hippo signaling pathway in human SGC-7901 cells assessed as increase in MST1/2 phosphorylation at 20 to 60 nM incubated for 48 hrs by Western blot analysis; format: cell-based; settings: filed as activator, dose 20-60 nM; procedure, shortened: as §2
[10] = tested on: MGC-803; assay: Induction of cell cycle arrest in human MGC-803 cells assessed as upregulation of Histone-H3 Ser10 at 20 to 60 nM incubated for 48 hrs by Western blot analysis; format: functional, cell-based; settings: dose 20-60 nM; procedure, shortened: as §3
[11] = tested on: SGC-7901; assay: Induction of cell cycle arrest in human SGC-7901 cells assessed as downregulation of CDK1 at 20 to 60 nM incubated for 48 hrs by Western blot analysis; format: functional, cell-based; settings: dose 20-60 nM; procedure, shortened: as §3
[12] = tested on: SGC-7901; assay: Induction of apoptosis in human SGC-7901 cells assessed as downregulation of Bcl-xl at 20 to 60 nM incubated for 48 hrs by Western blot analysis; format: functional, cell-based; settings: dose 20-60 nM; procedure, shortened: as §1
[13] = tested on: MGC-803; assay: Induction of apoptosis in human MGC-803 cells assessed as fragmentation of cells at 20 to 60 nM; format: functional, cell-based; settings: dose 20-60 nM
[14] = tested on: SGC-7901; assay: Activation of Hippo signaling pathway in human SGC-7901 cells assessed as downregulation of TEAD at 20 to 60 nM incubated for 48 hrs by Western blot analysis; format: cell-based; settings: filed as activator, dose 20-60 nM; procedure, shortened: as §2
[15] = tested on: SGC-7901; assay: Induction of apoptosis in human SGC-7901 cells assessed as upregulation of Noxa at 20 to 60 nM incubated for 48 hrs by Western blot analysis; format: functional, cell-based; settings: dose 20-60 nM; procedure, shortened: as §3
[16] = tested on: MGC-803; assay: Cytotoxicity against human MGC-803 cells harboring SiYAP assessed as increase in cell viability at 20 to 60 nM incubated for 48 hrs by MTT assay; format: cell-based; settings: mgc-803, 48 h, 0.06 µM, dose 20-60 nM
[17] = tested on: MGC-803; assay: Induction of apoptosis in human MGC-803 cells assessed as early apoptotic cells at 40 nM incubated for 48 hrs by annexin V-FITC and PI staining based flow cytometry analysis (reference value: 2.9 %); format: functional
[18] = tested on: SGC-7901; assay: Induction of cell cycle arrest in human SGC-7901 cells assessed as upregulation of Histone-H3 Ser10 at 20 to 60 nM incubated for 48 hrs by Western blot analysis; format: functional, cell-based; settings: dose 20-60 nM; procedure, shortened: as §3
[19] = tested on: SGC-7901; assay: Induction of apoptosis in human SGC-7901 cells assessed as increase in PARP cleavage at 20 to 60 nM incubated for 48 hrs by Western blot analysis; format: functional, cell-based; settings: dose 20-60 nM; procedure, shortened: as §3
[20] = tested on: MGC-803; assay: Induction of apoptosis in human MGC-803 cells assessed as late apoptotic cells at 20 nM incubated for 48 hrs by annexin V-FITC and PI staining based flow cytometry analysis (reference value: 4.1 %); format: functional
[21] = tested on: SGC-7901; assay: Induction of apoptosis in human SGC-7901 cells assessed as early apoptotic cells at 20 nM incubated for 48 hrs by annexin V-FITC and PI staining based flow cytometry analysis (reference value: 1.4 %); format: functional
[22] = tested on: SGC-7901; assay: Induction of cell cycle arrest in human SGC-7901 cells assessed as downregulation of Cyclin B1 at 20 to 60 nM incubated for 48 hrs by Western blot analysis; format: functional, cell-based; settings: dose 20-60 nM; procedure, shortened: as §3
[23] = tested on: GES1; assay: Cytotoxicity against human GES1 cells assessed as reduction in cell viability incubated for 48 hrs by MTT assay; format: functional, cell-based; settings: GES1, 48 h
Procedure, shortened: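 MTT assay. 5,000 cells per well in RPMI-1640 with 10% FBS and penicillin/streptomycin at 37 °C, 5% CO2. Compound added 24 h after seeding and left for 48 h. MTT was then added for 4 h at 37 °C, formazan dissolved in DMSO and absorbance read at 490 nm. IC50 calculated from three independent experiments.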

[24] = tested on: SGC-7901; assay: Induction of apoptosis in human SGC-7901 cells assessed as fragmentation of cells at 20 to 60 nM; format: functional, cell-based; settings: dose 20-60 nM
Procedure, shortened: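 Gastric cancer cells in RPMI-1640/10% FBS at 37 °C, 5% CO2, exposed to 20, 40 and 60 nM for 48 h; nuclear morphology (condensation, fragmentation) inspected after staining.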

[25] = tested on: MGC-803; assay: Induction of apoptosis in human MGC-803 cells assessed as downregulation of c-IAP2 at 20 to 60 nM incubated for 48 hrs by Western blot analysis; format: functional, cell-based; settings: dose 20-60 nM; procedure, shortened: as §1
[26] = tested on: MGC-803; assay: Induction of apoptosis in human MGC-803 cells assessed as increase in caspase-3 cleavage at 20 to 60 nM incubated for 48 hrs by Western blot analysis; format: functional, cell-based; settings: dose 20-60 nM; procedure, shortened: as §1

COc1ccc(CN(C(=O)CSc2nc3ccccc3s2)c2cc(OC)c(OC)c(OC)c2)cc1O
Activity [1]: Active
Activity [2]: 30.4%
inhibition [3]: Dose-dependent effect
Activity [4]: Dose-dependent effect
Activity [5]: Active
Activity [6]: Active
inhibition at 0.06 µM [7]: 63%
inhibition at 0.06 µM [8]: < 20%
Activity [9]: Active
Activity [10]: Active
Activity [11]: Active
Activity [12]: Active
Activity [13]: Active
Activity [14]: Active
Activity [15]: Active
Activity [16]: Non-Toxic
Activity [17]: 10.2%
Activity [18]: Active
Activity [19]: Active
Activity [20]: 4.1%
Activity [21]: 4.2%
Activity [22]: Active
IC50 [23]: 0.249 µM
Activity [24]: Active
Activity [25]: Active
Activity [26]: Active
